Experiments:
MCF7 [1] = test: Effect on [3H]thymidine incorporation into MCF-7 human breast cancer cells at 1x10E-7M; type: functional
How it was run: (§1)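 Cells were seeded at ~2 × 10⁴ per well, treated from the next day in 0.1% DMSO, with DMSO controls. MCF-7 cells were held in charcoal-stripped NCS for 2 weeks, treated for 5 days and re-dosed on day 4. MDA-MB 231 cells were grown in McCoy 5a/10% NCS and treated for 2 days. At the end, 1 µCi [³H]thymidine per well was added for 2 h. Result is % T/C, mean of three experiments × six dishes.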

[2] = biological target: T1, Estrogen receptor (Mus musculus) (UniProt O08537+P19785); test: Estrogenic activity in uterotrophic assay in immature mice at 10.0 ug subcutaneous dose; type: functional
How it was run: (§2)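 Immature female NMRI mice, 20 days old, in groups of 6-10, were dosed sc once daily for three consecutive days. Compounds were given in PEG/0.9% saline 1:1; vehicle controls were included. Animals were killed 24 h after the last dose. Uteri were fixed in Bouin solution and the effect was taken as uterine dry weight (mg)/body weight (g) ×100, given as mean ± SD.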

[3] = biological target: T2, Androgen receptor (Mus musculus) (UniProt P19091); test: Inhibition of seminal vesicle weight in intact mice at 10.0 ug
T2 sequence (whole entry): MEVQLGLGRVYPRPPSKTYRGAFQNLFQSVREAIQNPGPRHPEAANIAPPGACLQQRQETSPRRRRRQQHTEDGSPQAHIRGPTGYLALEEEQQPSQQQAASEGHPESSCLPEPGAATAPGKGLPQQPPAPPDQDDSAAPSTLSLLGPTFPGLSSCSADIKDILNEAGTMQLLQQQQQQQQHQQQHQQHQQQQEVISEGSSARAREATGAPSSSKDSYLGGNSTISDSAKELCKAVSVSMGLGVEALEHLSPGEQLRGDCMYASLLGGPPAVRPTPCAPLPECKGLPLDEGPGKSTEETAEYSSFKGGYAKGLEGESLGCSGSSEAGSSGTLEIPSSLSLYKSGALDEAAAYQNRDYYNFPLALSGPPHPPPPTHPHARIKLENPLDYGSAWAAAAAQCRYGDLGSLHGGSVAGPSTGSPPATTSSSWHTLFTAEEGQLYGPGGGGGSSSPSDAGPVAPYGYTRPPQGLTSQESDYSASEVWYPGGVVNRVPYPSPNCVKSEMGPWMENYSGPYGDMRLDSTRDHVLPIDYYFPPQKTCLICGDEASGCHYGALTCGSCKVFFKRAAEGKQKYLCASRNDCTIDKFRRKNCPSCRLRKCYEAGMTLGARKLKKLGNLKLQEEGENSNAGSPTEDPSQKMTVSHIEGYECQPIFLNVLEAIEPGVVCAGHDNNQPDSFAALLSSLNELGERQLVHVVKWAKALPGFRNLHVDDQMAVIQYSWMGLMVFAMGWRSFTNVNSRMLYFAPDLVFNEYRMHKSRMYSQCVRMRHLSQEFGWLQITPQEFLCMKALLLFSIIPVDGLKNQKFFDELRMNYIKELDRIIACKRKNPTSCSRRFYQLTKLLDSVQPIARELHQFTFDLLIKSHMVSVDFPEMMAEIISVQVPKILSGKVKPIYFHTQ

[4] = biological target: T1, Estrogen receptor (Mus musculus); test: Inhibition of 0.4 ug estrone-stimulated uterine growth in mice at 125 ug subcutaneous dose; p<0.01; type: functional
How it was run: (§3)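 Immature 20-day-old female NMRI mice received sc injections on three consecutive days. Each injection held 0.4 µg estrone plus the compound in PEG/saline 1:1. […] Significance was tested by Mann-Whitney U test.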

MDA-MB-231 [5] = test: Effect on [3H]thymidine incorporation into MDA-MB 231 human breast cancer cells at 5x10E-6M; type: functional; how it was run: as §1
[6] = biological target: T1, Estrogen receptor (Mus musculus); test: Inhibition of 0.4 ug estrone-stimulated uterine growth in mice at 250 ug subcutaneous dose; type: functional; how it was run: as §3
[7] = biological target: T2, Androgen receptor (Mus musculus); test: Inhibition of testosterone-stimulated seminal vesicle growth in castrated mice supplemented with 0.3 mg of TP at 1000.0 ug; type: functional
How it was run: (§4)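 Adult male mice, 23–25 g, six per group, were used intact or castrated via the scrotal route under ether 5 days before the test. Castrates received 0.3 mg testosterone propionate daily. Compounds were injected daily in olive oil for nine days. Seminal vesicles were taken 24 h later, fixed in Bouin solution, dried overnight at 100 °C and weighed. Result is organ mg/body g ×100; % inhibition = [1 − treated/control] × 100.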

MCF7 [8] = test: Effect on hormone-dependent MCF-7 human breast cancer cell proliferation at 5x10E-6M; type: functional
How it was run: (§5)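 Cells were plated at about 2 × 10⁴ per well in six-well dishes. MCF-7 cells were grown in modified improved MEM with 5% NCS, switched to charcoal-treated NCS two weeks before the test, and exposed for 5 days with a re-dose on day 4. MDA-MB 231 cells were grown in McCoy 5a with 10% NCS and exposed for 2 days. Compounds were given 1 day after plating in 0.1% DMSO, with DMSO-matched controls. Read-out was cell number as % T/C, mean of three experiments with six dishes.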

[9] = biological target: T1, Estrogen receptor (Mus musculus); test: (§6) Estrogenic activity in uterotrophic assay in immature mice at 250 ug subcutaneous dose; type: functional; how it was run: as §2
[10] = biological target: T2, Androgen receptor (Mus musculus); test: Relative effect on seminal vesicle weight in adult and castrated mice at 100 ug dose; type: functional, tissue-based; how it was run: as §4
Bos taurus = organism: Bos taurus; test: Relative binding affinity(RBA) as ratio of progesterone and compound required to displace [3H]-org 2058 binding to Progesterone receptor by 50%
How it was run: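 Receptor source was calf uterine cytosol (105000g supernatant, 3 mg/mL protein in assay). Buffers were Tris/EDTA pH 7.4, with NaN₃ for ER, molybdate/glycerol for AR, and sucrose for PR. Tracers were 1 nM [³H]estradiol, [³H]mibolerone or [³H]Org 2058. Incubation was at 0–4 °C for 16 h (ER) or 2 h (AR, PR), with 4–6 competitor concentrations. Nonspecific binding used 2 µM of the unlabeled hormone. Separation was by dextran-coated charcoal. RBA is the ratio of IC50 values for hormone and compound ×100, mean of two triplicate experiments.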

MCF7 [11] = test: Effect on [3H]thymidine incorporation into MCF-7 human breast cancer cells at 1x10E-5 M; type: functional; how it was run: as §1
MCF7 [12] = test: Effect on hormone-dependent MCF-7 human breast cancer cell proliferation at 1x10E-5 M; type: functional; how it was run: as §5
[13] = biological target: T1, Estrogen receptor (Mus musculus); test: Estrogenic activity in uterotrophic assay in immature mice at 2 ug subcutaneous dose; type: functional; how it was run: as §2
[14] = biological target: T1, Estrogen receptor (Mus musculus); test: Inhibition of 0.4 ug estrone-stimulated uterine growth in mice at 2 ug subcutaneous dose; type: functional; how it was run: as §3
[15] = biological target: T1, Estrogen receptor (Mus musculus); test: Estrogenic activity in uterotrophic assay in immature mice at 50.0 ug subcutaneous dose; type: functional; how it was run: as §2
[16] = biological target: T1, Estrogen receptor (Mus musculus); test: as §6; type: functional; how it was run: as §2; remark: listed apart in the source
MCF7 [17] = test: Effect on [3H]thymidine incorporation into MCF-7 human breast cancer cells at 1x10E-6M; type: functional; how it was run: as §1
MDA-MB-231 [18] = test: Cytostatic effect on hormone-independent MDA-MB 231 human breast cancer cell proliferation at 1x10E-5 M; type: functional; how it was run: as §5
[19] = biological target: T2, Androgen receptor (Mus musculus); test: Inhibition of seminal vesicle weight in intact mice at 100 ug
MCF7 [20] = test: Effect on [3H]thymidine incorporation into MCF-7 human breast cancer cells at 5x10E-6M; type: functional; how it was run: as §1

T1 sequence (O08537 whole entry, looked up): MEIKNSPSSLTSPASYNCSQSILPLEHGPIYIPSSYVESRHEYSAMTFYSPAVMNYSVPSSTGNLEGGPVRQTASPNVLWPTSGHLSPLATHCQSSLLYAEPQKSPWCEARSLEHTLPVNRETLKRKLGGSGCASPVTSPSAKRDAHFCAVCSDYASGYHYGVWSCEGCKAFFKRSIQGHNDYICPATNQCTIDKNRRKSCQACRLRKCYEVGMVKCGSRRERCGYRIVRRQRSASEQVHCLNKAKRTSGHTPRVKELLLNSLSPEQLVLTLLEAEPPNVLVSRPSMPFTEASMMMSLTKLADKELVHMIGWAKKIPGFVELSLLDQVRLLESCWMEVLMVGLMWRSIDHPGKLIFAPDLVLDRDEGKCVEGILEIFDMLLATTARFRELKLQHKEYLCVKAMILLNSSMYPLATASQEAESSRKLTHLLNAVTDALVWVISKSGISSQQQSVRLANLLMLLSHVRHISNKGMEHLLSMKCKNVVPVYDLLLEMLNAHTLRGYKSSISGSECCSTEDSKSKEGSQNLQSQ
T1 sequence (P19785 whole entry, looked up): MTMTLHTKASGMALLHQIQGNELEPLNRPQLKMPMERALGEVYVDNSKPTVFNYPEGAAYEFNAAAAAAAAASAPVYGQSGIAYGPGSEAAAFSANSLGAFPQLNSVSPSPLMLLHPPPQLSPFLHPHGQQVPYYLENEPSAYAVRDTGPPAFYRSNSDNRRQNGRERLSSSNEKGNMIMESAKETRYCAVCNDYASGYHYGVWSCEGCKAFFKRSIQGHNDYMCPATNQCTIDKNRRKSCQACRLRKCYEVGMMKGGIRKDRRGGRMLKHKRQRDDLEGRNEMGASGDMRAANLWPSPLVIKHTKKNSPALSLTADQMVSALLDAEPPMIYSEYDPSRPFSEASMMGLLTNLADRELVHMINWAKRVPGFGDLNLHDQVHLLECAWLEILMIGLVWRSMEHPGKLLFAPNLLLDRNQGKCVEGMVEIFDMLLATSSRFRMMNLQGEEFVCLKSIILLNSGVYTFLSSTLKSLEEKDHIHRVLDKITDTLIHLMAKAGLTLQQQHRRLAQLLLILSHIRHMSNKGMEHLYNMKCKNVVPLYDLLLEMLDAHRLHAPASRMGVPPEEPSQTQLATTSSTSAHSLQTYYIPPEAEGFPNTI

Effect [2]: 51 | inhibition [3]: 22% | inhibition [4]: 42% | inhibition [6]: 34.1% | inhibition [7]: 17% | Effect [9]: 42.6 | Relative seminal vesicle weight [10]: 54.5 | RBA (Bos taurus): 0.13 | Effect [13]: 52.3 | inhibition [14]: 7.2% | Effect [15]: 35.8 | Effect [16]: 53.4 | inhibition [19]: 67%
SMILES: CCC1Cc2cc(OC(C)=O)ccc2-c2cc3cc(OC(C)=O)ccc3n21 (stereo unspecified)
T/C (MCF7 [1]): 63% | T/C (MDA-MB-231 [5]): 4% | T/C (MCF7 [8]): 10% | T/C (MCF7 [11]): 2% | T/C (MCF7 [12]): 8% | T/C (MCF7 [17]): 25% | T/C (MDA-MB-231 [18]): 4% | T/C (MCF7 [20]): 4%

From ChEMBL document CHEMBL1124929, “Indolo[2,1-a]isoquinolines. Syntheses, steroid hormone receptor binding affinities, and cytostatic activity” (1990)
